Screening data: PubChem BioAssay, several laboratories
Only some compounds are listed: those with a hit (about 11% of all), similar ones and a draw of the others.
Diaph inh CS: inhibits diaphorase or chemically oxidizes, flagging diaphorase assay artifacts; hit rate 0.69% among 190,000; diaphorase resazurin-to-resorufin fluorescence, NADH, 16 min; bacterial (C. kluyveri) enzyme, not human; inhibition, % at 20 µM;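 active = primary screen inhibition at 20 µM above a set limit, cut at about 50% in these data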;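 note: plate controls were DMSO with full reaction for no effect and wells lacking NADH for full effect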
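Assay system: diaphorase enzyme from Clostridium kluyveri. Quantity: enzyme working solution with 0.14 U/mL diaphorase. Schedule: reaction incubation of 16 min at room temperature. Technique: resorufin fluorescence, excitation 544 nm, emission 590 nm. Controls: No-NADH positive control and DMSO neutral control.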
WT yeast gro inh: growth inhibition of WT yeast, mitochondrial fusion screen. mitochondrial fusion phenotypic screen, WT strain. inhibition, % at 10 µM. hit rate 2.1% among 190,000; in the data active = inhibition above about 58%; tested in S. cerevisiae
L major viab: reduces viability of Leishmania major promastigotes; resazurin fluorescence viability; inhibition, % at 10 µM; hit rate 9% among 200,000; AID 1063;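 note: promastigotes grown with compound for 44 hours at 28 °C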
G6PDH counter: inhibits Leuconostoc G6PDH, flagging false hits in G6PDH-based assays. hit rate 0.12% among 200,000. AID 1020. Purified L. mesenteroides G6PDH, diaphorase/resazurin coupled fluorescence, 45 min. inhibition, % at 5 µM
Diaph act CS: diaphorase activation or chemical reduction counter-screen. Diaphorase/resazurin coupled assay, resorufin fluorescence, 16 min; hits give high values; 1 = vehicle wells, 0 = NADH-free wells. hit rate 0.005% among 190,000. activation factor at 20 µM;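 active = diaphorase activity raised at least twofold by the compound at 20 µM; inactive = activation factor below 2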
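Assay system: bacterial diaphorase enzyme (C. kluyveri) / Input: enzyme 0.07 U/mL final / Medium: 50 mM HEPES pH 7.4 with 4.542 mM MgCl2, 0.005% Tween 20 / Doses: single compound dose of 20 µM, 1% DMSO final / Incubation: 16 min enzyme reaction, ambient temperature / Signal: fluorescence, excitation 544 nm and emission 590 nm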
The depositor's hits bear a star. Cut-off read from the data, not from the text of the source, unless noted: active = inhibition above about 50%; inactive = the rest.

For CCOC(=O)c1cc(CC)sc1NC(=O)C1CC(=O)NN1Cc1ccccc1 (centres undefined) the results were Diaph inh CS 10, WT yeast gro inh 7, L major viab 4, G6PDH counter -24 and Diaph act CS 0.9.
Cc1cccn2c(=O)c3cc(C(N)=S)c(=N)n(CCCOC(C)C)c3nc12 was read as Diaph inh CS 35, WT yeast gro inh -4, L major viab 87*, G6PDH counter 7 and Diaph act CS 0.6.
Screening Cc1nn(C)c(Cl)c1CN1CCN(C2CCCCC2)C(CCO)C1 (centres undefined) returned Diaph inh CS -14, WT yeast gro inh -1, L major viab -4, G6PDH counter 13 and Diaph act CS 1.1.
`C/C(=N\NC(=O)c1ccc(O)cc1)c1ccc2c(c1)Nc1ccccc1S2` gave Diaph inh CS 20, WT yeast gro inh 6, L major viab 75*, G6PDH counter -30 and Diaph act CS 0.8.
Cc1cc(C)c2nc3nc(C)c(C)cc3c(N)c2c1 was read as Diaph inh CS 1, WT yeast gro inh 33, L major viab 100*, G6PDH counter 22 and Diaph act CS 1.
For COc1ccc(CCNC(=O)c2cccnc2)cc1 the results were Diaph inh CS 14, WT yeast gro inh 3, L major viab -8, G6PDH counter 4 and Diaph act CS 0.9.
Screening CCOC(=O)C1=C(C)N(C)C(=O)NC1c1cc2c(cc1[N+](=O)[O-])OCO2 (centres undefined) returned Diaph inh CS 67*, WT yeast gro inh -7, L major viab 9, G6PDH counter 8 and Diaph act CS 0.3.
CC(O)CN(C)CC/C=C1/c2ccccc2CSc2ccccc21 (centres undefined) was read as Diaph inh CS -2, WT yeast gro inh 3, L major viab 98*, G6PDH counter 8 and Diaph act CS 1.
Screening O=C(NN1C(=O)c2ccccc2NC1c1ccc([N+](=O)[O-])o1)c1ccccc1 (centres undefined) returned Diaph inh CS 4, WT yeast gro inh 6, L major viab 86*, G6PDH counter -5 and Diaph act CS 1.
`COC(=O)c1ccc(N2NC(=O)/C(=C/c3ccc(-c4ccc(Cl)c(C(=O)O)c4)o3)C2=O)cc1` gave Diaph inh CS 74*, WT yeast gro inh -15, L major viab -12, G6PDH counter 0 and Diaph act CS 0.3.
Screening Cc1ccc(N2C(=O)C3C(C2=O)C(C(=O)c2ccc(Cl)cc2)N2CCCC32)cc1 (centres undefined) returned Diaph inh CS 12, WT yeast gro inh 30, L major viab 94*, G6PDH counter 3 and Diaph act CS 0.9.
For CSCCC(NS(=O)(=O)c1ccccc1F)C(=O)OCc1ccccc1Cl (centres undefined) the results were Diaph inh CS 16, WT yeast gro inh 38, L major viab 75*, G6PDH counter 20 and Diaph act CS 0.8.
For CC1(C)CC(=O)C2=C(C1)N(c1ccc(F)cc1)C(=O)CC2c1cccnc1 (centres undefined) the results were Diaph inh CS 10, WT yeast gro inh 3, L major viab -7, G6PDH counter -14 and Diaph act CS 0.9.
For O=C(NC(NC(=S)N1CCOCC1)C(Cl)(Cl)Cl)c1cccc2ccccc12 (centres undefined) the results were Diaph inh CS 12, WT yeast gro inh -4, L major viab 8, G6PDH counter 2 and Diaph act CS 0.9.
O=[N+]([O-])c1ccc(N2CCSCC2)cc1 was read as Diaph inh CS 5, WT yeast gro inh 3, L major viab -6, G6PDH counter 12 and Diaph act CS 0.9.
`CC(=O)N(C(C)=O)S(=O)(=O)c1ccc(N=NN2CCOCC2)cc1` gave Diaph inh CS 6, WT yeast gro inh -16, L major viab 28, G6PDH counter 8 and Diaph act CS 0.9.
Screening C/C(=N\NC(=O)CSc1nc(C)cc(C)n1)c1ccc2c(c1)OCCO2 returned Diaph inh CS 10, WT yeast gro inh -3, L major viab -8, G6PDH counter -3 and Diaph act CS 0.9.
`CN1C(=O)CC(N2CCN(Cc3ccc(Cl)cc3)CC2)C1=O` (centres undefined) gave Diaph inh CS 5, WT yeast gro inh -29, L major viab -8, G6PDH counter 13 and Diaph act CS 1.
`COc1ccc(NC(C#N)c2ccc(OC)cc2)cc1` (centres undefined) gave Diaph inh CS 9, L major viab 91*, G6PDH counter 4 and Diaph act CS 0.9.
`COc1ccc2ccccc2c1C1CC(=O)N2CN(C3CCCCC3)CSC2=C1C#N` (centres undefined) gave Diaph inh CS 38, WT yeast gro inh 8, L major viab 1, G6PDH counter 29 and Diaph act CS 0.6.
`N#Cc1c(Nc2ccccc2)sc(C(=O)c2ccc(F)cc2)c1N` gave Diaph inh CS 16, WT yeast gro inh -16, L major viab 66*, G6PDH counter 7 and Diaph act CS 0.8.
Cc1ccccc1CSCC(Nc1ccc(C(=O)O)cc1[N+](=O)[O-])C(=O)O (centres undefined) was read as Diaph inh CS 9, WT yeast gro inh -4, L major viab -3, G6PDH counter -6 and Diaph act CS 0.9.
`O=C(NCCN1CCOCC1)c1ccccc1-c1ccccc1` gave Diaph inh CS 2, WT yeast gro inh 2, L major viab -7, G6PDH counter 0 and Diaph act CS 1.
For Cc1cc(C(=O)N/N=C2\CC(=O)c3ccccc32)c(C)n1-c1ccccc1 the results were Diaph inh CS 22, WT yeast gro inh 3, L major viab 98*, G6PDH counter 6 and Diaph act CS 0.8.
`COc1cc(C(=O)NCCCNc2ccc([N+](=O)[O-])cc2)cc(OC)c1OC` gave Diaph inh CS -1, WT yeast gro inh -18, L major viab 77*, G6PDH counter 4 and Diaph act CS 1.
CC(C)(C)C(=O)COC(=O)c1cccc(NC(=O)c2ccco2)c1 was read as Diaph inh CS 7, WT yeast gro inh 0, L major viab -3, G6PDH counter 5 and Diaph act CS 0.9.
For O=C(N/N=C/c1ccc2c(c1)OCO2)C1COc2ccccc2O1 (centres undefined) the results were Diaph inh CS 11, WT yeast gro inh -2, L major viab 27, G6PDH counter 1 and Diaph act CS 0.9.
For CCOC(=O)C(=NC(C)CC)NNc1cccc(C(F)(F)F)c1 (centres undefined) the results were Diaph inh CS 20, WT yeast gro inh 51, L major viab 3, G6PDH counter 3 and Diaph act CS 0.8.
Screening CC1CC(=O)C2=C(C1)Nc1ncnn1C2c1ccccc1 (centres undefined) returned Diaph inh CS 5, WT yeast gro inh -4, L major viab -5, G6PDH counter 9 and Diaph act CS 0.9.
Cc1ccc(N/N=C(\C#N)C(=N)N2CCOCC2)cc1 was read as Diaph inh CS 10, WT yeast gro inh -11, L major viab 87*, G6PDH counter 1 and Diaph act CS 0.9.
Screening O=C(NCc1ccccc1)c1ccc(C(=O)N(C2CCCCC2)C2CCCCC2)cc1 returned Diaph inh CS 15, WT yeast gro inh 62*, L major viab 38, G6PDH counter 15 and Diaph act CS 0.8.
COc1ccccc1N1CCN(CC(O)COc2cccc3ccccc23)CC1 (centres undefined) was read as Diaph inh CS 14, WT yeast gro inh 22, L major viab 5, G6PDH counter 16 and Diaph act CS 0.9.
Cc1ccnc(N2CCC(C(=O)NNC(=O)COc3cccc4ccccc34)CC2)n1 was read as Diaph inh CS -1, WT yeast gro inh 2, L major viab -9, G6PDH counter 13 and Diaph act CS 1.
